What was measured:
[1] = test system: Human immunodeficiency virus 1; assay: Antiviral activity against Human immunodeficiency virus 1 HXB2 expressing protease M8 mutant infected in human MT4 cells after 5 days by MTT assay; format: functional, organism-based; details: Human immunodeficiency virus 1, HXB2, MT4, 120 h
[2] = test system: Human immunodeficiency virus 1; assay: Antiviral activity against Human immunodeficiency virus 1 HXB2 expressing wild type protease infected in human MT4 cells after 5 days by MTT assay; format: functional, organism-based; details: Human immunodeficiency virus 1, HXB2, MT4, 120 h
[3] = test system: Human immunodeficiency virus 1; assay: Antiviral activity against Human immunodeficiency virus 1 HXB2 expressing protease M10 mutant infected in human MT4 cells after 5 days by MTT assay; format: functional, organism-based; details: Human immunodeficiency virus 1, HXB2, MT4, 120 h
[4] = test system: Human immunodeficiency virus 1; assay: Antiviral activity against Human immunodeficiency virus 1 HXB2 expressing protease M9 mutant infected in human MT4 cells after 5 days by MTT assay; format: functional, organism-based; details: Human immunodeficiency virus 1, HXB2, MT4, 120 h
[5] = Inhibition of Human immunodeficiency virus protease M8 mutant expressed in Escherichia coli using ArgGlu(EDANS)SerGlnAsnTyrProIleValGlnLys(DABCYL)Arg as substrate preincubated with compound for 0.5 to 1 min measured by fluorometric analysis at pH 6.5
[6] = Inhibition of wild type Human immunodeficiency virus protease expressed in Escherichia coli using ArgGlu(EDANS)SerGlnAsnTyrProIleValGlnLys(DABCYL)Arg as substrate preincubated with compound for 0.5 to 1 min measured by fluorometric analysis at pH 6.5
[7] = Inhibition of Human immunodeficiency virus protease M10 mutant expressed in Escherichia coli using ArgGlu(EDANS)SerGlnAsnTyrProIleValGlnLys(DABCYL)Arg as substrate preincubated with compound for 0.5 to 1 min measured by fluorometric analysis at pH 6.5
[8] = Inhibition of Human immunodeficiency virus protease M9 mutant expressed in Escherichia coli using ArgGlu(EDANS)SerGlnAsnTyrProIleValGlnLys(DABCYL)Arg as substrate preincubated with compound for 0.5 to 1 min measured by fluorometric analysis at pH 6.5
[9] = test system: Human immunodeficiency virus 1; assay: Antiviral activity against Human immunodeficiency virus 1 HXB2 expressing protease M3 mutant infected in human MT4 cells after 5 days by MTT assay; format: functional, organism-based; details: Human immunodeficiency virus 1, HXB2, MT4, 120 h
Outline: (§1)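 MT-4 cells (AIDS Research and Reference Reagent Program) exposed to 50% tissue culture infective doses (TCID₅₀) of virus with various concentrations of test compound for 5 days. MTT solution then added and absorbance measured. Mutant strains carry 10–17 resistance mutations with phenotypic resistance to marketed PIs; all include I84V except M7. IC₅₀ reported.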

[10] = test system: Human immunodeficiency virus 1; assay: Antiviral activity against Human immunodeficiency virus 1 HXB2 expressing protease M4 mutant infected in human MT4 cells after 5 days by MTT assay; format: functional, organism-based; details: Human immunodeficiency virus 1, HXB2, MT4, 120 h; outline: as §1
[11] = test system: Human immunodeficiency virus 1; assay: Antiviral activity against Human immunodeficiency virus 1 HXB2 expressing protease M6 mutant infected in human MT4 cells after 5 days by MTT assay; format: functional, organism-based; details: Human immunodeficiency virus 1, HXB2, MT4, 120 h; outline: as §1
[12] = test system: Human immunodeficiency virus 1; assay: Antiviral activity against Human immunodeficiency virus 1 HXB2 expressing protease M5 mutant infected in human MT4 cells after 5 days by MTT assay; format: functional, organism-based; details: Human immunodeficiency virus 1, HXB2, MT4, 120 h; outline: as §1

| Compound | IC50 [1] | IC50 [2] | IC50 [3] | IC50 [4] | Ki [5] | Ki [6] | Ki [7] | Ki [8] | IC50 [9] | IC50 [10] | IC50 [11] | IC50 [12] |
| --- | --- | --- | --- | --- | --- | --- | --- | --- | --- | --- | --- | --- |
| CC(C)CN(C[C@@H](O)[C@H](Cc1ccccc1)NC(=O)O[C@H]1CO[C@H]2OCC[C@H]21)S(=O)(=O)c1ccc2c(c1)C(=CNCCNc1ccccc1)C(=O)N2 (mixture of isomers) | 0.16 µM | > 0.08 µM | 0.12 µM | 0.08 µM | 0.00039 µM | < 0.0001 µM | 0.003 µM | < 0.0003 µM |  |  |  |  |
| CC(C)CN(C[C@@H](O)[C@H](Cc1ccccc1)NC(=O)O[C@H]1CO[C@H]2OCC[C@H]21)S(=O)(=O)c1ccc2c(c1)C(=CNCCN(C)C)C(=O)N2 (mixture of isomers) |  | > 0.4 µM |  |  | 0.00057 µM | < 0.0001 µM | 0.0017 µM | < 0.0003 µM |  |  |  |  |
| COCCNC=C1C(=O)Nc2ccc(S(=O)(=O)N(CC(C)C)C[C@@H](O)[C@H](Cc3ccccc3)NC(=O)O[C@H]3CO[C@H]4OCC[C@H]43)cc21 (mixture of isomers) |  | 0.07 µM | 0.048 µM | 0.042 µM | < 0.0001 µM | 0.00011 µM | 0.0012 µM | < 0.0003 µM |  |  |  |  |
| CC(C)CN(C[C@@H](O)[C@H](Cc1ccccc1)NC(=O)O[C@H]1CO[C@H]2OCC[C@H]21)S(=O)(=O)c1ccc2c(c1)C(=CNCCO)C(=O)N2 (mixture of isomers) |  | > 0.4 µM | 0.4 µM | 0.8 µM | 0.00011 µM | < 0.0001 µM | < 0.001 µM | < 0.0003 µM |  |  |  |  |
| CC(C)CN(C[C@@H](O)[C@H](Cc1ccccc1)NC(=O)O[C@H]1CO[C@H]2OCC[C@H]21)S(=O)(=O)c1ccc2c(c1)C(=CNCCc1ccccc1)C(=O)N2 (mixture of isomers) | 0.061 µM | 0.022 µM | 0.11 µM | 0.028 µM | 0.00017 µM | < 0.0001 µM | 0.0013 µM | < 0.0003 µM |  |  |  |  |
| CC(C)CN(C[C@@H](O)[C@H](Cc1ccccc1)NC(=O)O[C@H]1CO[C@H]2OCC[C@H]21)S(=O)(=O)c1ccc2c(c1)C(=CNCc1ccc3ccccc3n1)C(=O)N2 (mixture of isomers) | 0.034 µM | 0.035 µM | 0.027 µM | 0.023 µM | < 0.0001 µM | 0.0001 µM | < 0.001 µM | < 0.0003 µM | 0.021 µM | 0.04 µM | 0.025 µM |  |
| CC(C)CN(C[C@@H](O)[C@H](Cc1ccccc1)NC(=O)O[C@H]1CO[C@H]2OCC[C@H]21)S(=O)(=O)c1ccc2c(c1)C(=CNCc1nc3ccccc3[nH]1)C(=O)N2 (mixture of isomers) |  | > 0.4 µM |  |  |  | < 0.0001 µM | < 0.001 µM | < 0.0003 µM |  |  |  |  |
| Cc1nc(CNC=C2C(=O)Nc3ccc(S(=O)(=O)N(CC(C)C)C[C@@H](O)[C@H](Cc4ccccc4)NC(=O)O[C@H]4CO[C@H]5OCC[C@H]54)cc32)cs1 (mixture of isomers) | 0.04 µM | 0.045 µM | 0.029 µM | 0.03 µM |  | < 0.0001 µM | < 0.001 µM | < 0.0003 µM |  |  |  |  |
| CC(C)CN(C[C@@H](O)[C@H](Cc1ccccc1)NC(=O)O[C@H]1CO[C@H]2OCC[C@H]21)S(=O)(=O)c1ccc2c(c1)C(=CNCc1ccncc1)C(=O)N2 (mixture of isomers) | 0.27 µM | 0.3 µM | 0.11 µM | 0.22 µM |  | < 0.0001 µM | < 0.001 µM | < 0.0003 µM |  |  |  |  |
| CC(C)CN(C[C@@H](O)[C@H](Cc1ccccc1)NC(=O)O[C@H]1CO[C@H]2OCC[C@H]21)S(=O)(=O)c1ccc2c(c1)C(=CNCC1CCCCC1)C(=O)N2 (mixture of isomers) | 0.027 µM | 0.0097 µM | 0.04 µM | 0.009 µM | 0.00016 µM | < 0.0001 µM | < 0.001 µM | < 0.0003 µM | 0.021 µM | 0.03 µM | 0.025 µM | 0.018 µM |
| CCN(C=C1C(=O)Nc2ccc(S(=O)(=O)N(CC(C)C)C[C@@H](O)[C@H](Cc3ccccc3)NC(=O)O[C@H]3CO[C@H]4OCC[C@H]43)cc21)CC (mixture of isomers) | 0.04 µM | 0.038 µM | 0.041 µM | 0.021 µM |  | < 0.0001 µM | < 0.001 µM | < 0.0003 µM |  |  |  |  |

From ChEMBL document CHEMBL2057112, “Enamino-oxindole HIV protease inhibitors” (Bioorg Med Chem Lett, 2012)
